In brackets after ≈: the same amount, converted by molar mass.
How the values were obtained:
[1] = Inhibition of cytosolic phospholipase A2alpha by GLU micelle assay
[2] = Lipophilicity, log D at pH 7.4; format: physicochemical; settings: buffer
Blood = assay: Inhibition of TXB2 production in calcium ionophore A-23187-stimulated Sprague-Dawley rat whole blood after 10 mins; format: functional, tissue-based
MC9 [3] = assay: Inhibition of PGF2alpha production in arachidonic acid-stimulated mouse MC9 cells at 5 uM treated 15 mins before arachidonic acid challenge measured after 4 mins; format: functional
MC9 [4] = assay: Inhibition of PGF2alpha production in DNP-BSA-stimulated mouse MC9 cells at 5 uM treated 15 mins before DNP-BSA challenge measured after 4 mins; format: functional
MC9 [5] = assay: Inhibition of LTB4 production in DNP-BSA-stimulated mouse MC9 cells at 5 uM treated 15 mins before DNP-BSA challenge measured after 4 mins; format: functional
[6] = Aqueous solubility after 18 hrs at pH 7.4; format: physicochemical
Outline: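 Compound taken as 8 mg/mL DMSO stock; 13 µL added to 1.0 mL pH 7.4 buffer, mixed, left to settle 18 h at room temperature. Mixture filtered (0.2 µm), filtrate concentration read by UV plate reader. Solubility derived against a single-point standard.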

[7] = Permeability in buffer of pH 7.4 by PAMPA; format: ADME; settings: read-out: permeability
Outline: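 PAMPA: 5 mg/mL DMSO stock diluted 200-fold in pH 7.4 universal buffer (25 µg/mL) and placed in donor wells. Filter membrane coated with phosphatidylcholine in dodecane (20 mg/mL); acceptor holds pH 7.4 buffer. Sandwich left 18 h at rt. Donor, acceptor and reference concentrations read by UV. Effective permeability (Pe) calculated; triplicate runs averaged. Verapamil and theophylline run as QC standards.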

Row | IC50 [1] [µM] | logD [2] | solubility at 18 h [6] [µg/mL] | SMILES | further results
1 | 30 |  |  | O=C(O)c1ccc(OC/C=C\Cn2c(=O)n(C(c3ccccc3)c3ccccc3)c(=O)c3ccc(Cl)cc32)cc1 | 
2 | 40 |  |  | O=C(O)c1ccc(OC/C=C\Cn2c(=O)n(C(c3ccccc3)c3ccccc3)c(=O)c3cc(Cl)ccc32)cc1 | 
3 | 90 |  |  | O=C(O)c1ccc(Cn2c(=O)c3cc(Cl)ccc3n(C(c3ccccc3)c3ccccc3)c2=O)cc1 | 
4 | 1.4 | 2.9 |  | O=C(O)c1ccc(OC/C=C/Cn2c(=O)n(C(c3ccccc3)c3ccccc3)c(=O)c3ccc(F)cc32)cc1 | IC50 (Blood): 6 µM; inhibition at 5 µM (MC9 [3]): -27%; inhibition at 5 µM (MC9 [4]): 83%; inhibition at 5 µM (MC9 [5]): 99%
5 | 2.2 | 2.5 | 48 (≈ 79.5 µM) | O=C(O)c1ccc(OC/C=C/Cn2c(=O)n(C(c3ccccc3)c3ccccc3)c(=O)c3ccc(N4CCOCC4)cc32)cc1 | Papp [7]: 1 ×10⁻⁶ cm/s
6 | 10 |  |  | O=C(O)c1ccc(OC/C=C/Cn2c(=O)n(C(c3ccccc3)c3ccccc3)c(=O)c3cc(Cl)ccc32)cc1 | 
7 | 15 | 1.4 | > 100 | CS(=O)(=O)c1ccc2c(=O)n(C(c3ccccc3)c3ccccc3)c(=O)n(C/C=C/COc3ccc(C(=O)O)cc3)c2c1 | Papp [7]: 0.3 ×10⁻⁶ cm/s
8 | 100 |  |  | O=C(O)c1cccc(OC/C=C/Cn2c(=O)n(C(c3ccccc3)c3ccccc3)c(=O)c3ccc(Cl)cc32)c1 | 
9 | 2.5 |  |  | O=C(O)c1ccc(OCCCCn2c(=O)n(C(c3ccccc3)c3ccccc3)c(=O)c3ccc(Cl)cc32)cc1 | 
10 | 47 |  |  | O=C(O)c1ccc(OCCCCCCn2c(=O)n(C(c3ccccc3)c3ccccc3)c(=O)c3ccccc32)cc1 | 
11 | 0.014 |  |  | Cc1cccc(C)c1CS(=O)(=O)NCCc1c(CCCc2ccc(C(=O)O)cc2)c2cc(Cl)ccc2n1C(c1ccccc1)c1ccccc1 | 
12 | 10 |  |  | O=C(O)c1ccc(OCCn2c(=O)n(C(c3ccccc3)c3ccccc3)c(=O)c3ccc(Cl)cc32)cc1 | 
13 | 2.8 | 3.2 | 40 (≈ 75.1 µM) | Cc1ccc2c(=O)n(C(c3ccccc3)c3ccccc3)c(=O)n(C/C=C/COc3ccc(C(=O)O)cc3)c2c1 | Papp [7]: 2 ×10⁻⁶ cm/s
14 | 71 |  |  | O=C(O)c1ccc(OCCCCCCCn2c(=O)n(C(c3ccccc3)c3ccccc3)c(=O)c3ccccc32)cc1 | 
15 | 10 |  |  | O=C(O)c1ccc(OCCn2c(=O)c3ccccc3n(C(c3ccccc3)c3ccccc3)c2=O)cc1 | 
16 | 4 | 3.3 |  | O=C(O)c1ccc(OCCn2c(=O)c3ccc(Cl)cc3n(C(c3ccccc3)c3ccccc3)c2=O)cc1 | inhibition at 5 µM (MC9 [3]): 0%; inhibition at 5 µM (MC9 [4]): 61%; inhibition at 5 µM (MC9 [5]): 93%
17 | 260 |  |  | O=C(O)Cc1ccc(Cn2c(=O)n(C(c3ccccc3)c3ccccc3)c(=O)c3ccccc32)cc1 | 
18 | 80 |  |  | O=C(O)c1ccc(Cn2c(=O)c3ccc(Cl)cc3n(C(c3ccccc3)c3ccccc3)c2=O)cc1 | 
19 | 30 |  |  | O=C(O)c1ccc(OC/C=C\Cn2c(=O)n(C(c3ccccc3)c3ccccc3)c(=O)c3cc(Br)ccc32)cc1 | 
20 | 4.5 |  | 28 (≈ 50.6 µM) | O=C(O)c1ccc(OC/C=C/Cn2c(=O)c3ccc(Cl)cc3n(C(c3ccccc3)c3ccccc3)c2=O)cc1 | 
21 | 3 | 6.1 |  | Cc1c(CCOc2ccc(C(=O)O)cc2)c2cc(Cl)ccc2n1C(c1ccccc1)c1ccccc1 | inhibition at 5 µM (MC9 [3]): -8%; inhibition at 5 µM (MC9 [4]): 81%; inhibition at 5 µM (MC9 [5]): 96%
22 | 40 |  |  | O=C(O)CCCOc1ccc(Cn2c(=O)n(C(c3ccccc3)c3ccccc3)c(=O)c3ccccc32)cc1 | 
23 | 6 |  |  | O=C(O)c1ccc(OC/C=C/Cn2c(=O)n(C(c3ccccc3)c3ccccc3)c(=O)c3cc(F)ccc32)cc1 | 
24 | 360 |  |  | O=C(O)COc1ccc(Cn2c(=O)n(C(c3ccccc3)c3ccccc3)c(=O)c3ccccc32)cc1 | 
25 | 1 | 2.4 | 34 (≈ 60.3 µM) | O=C(O)c1ccc(OC/C=C/Cn2c(=O)n(C(c3ccccc3)c3ccccc3)c(=O)c3ccc([N+](=O)[O-])cc32)cc1 | IC50 (Blood): 13 µM; inhibition at 5 µM (MC9 [3]): -12%; inhibition at 5 µM (MC9 [4]): 30%; Papp [7]: 2.6 ×10⁻⁶ cm/s; inhibition at 5 µM (MC9 [5]): 97%

Row | IC50 [1] [µM] | logD [2] | solubility at 18 h [6] [µg/mL] | SMILES | further results
26 | 60 |  | 51 (≈ 92.2 µM) | O=C(O)c1ccc(OC/C=C\Cn2c(=O)c3ccc(Cl)cc3n(C(c3ccccc3)c3ccccc3)c2=O)cc1 | 
27 | 140 |  |  | O=C(O)Cc1coc(-c2ccc(Cn3c(=O)n(C(c4ccccc4)c4ccccc4)c(=O)c4ccccc43)cc2)n1 | 
28 | 44 |  |  | O=C(O)c1ccc(OC/C=C\Cn2c(=O)n(C(c3ccccc3)c3ccccc3)c(=O)c3ccccc32)cc1 | 
29 | 3 |  |  | O=C(O)c1ccc(OC/C=C/Cn2c(=O)n(C(c3ccccc3)c3ccccc3)c(=O)c3ccccc32)cc1 | IC50 (Blood): 14 µM; inhibition at 5 µM (MC9 [4]): 52%; inhibition at 5 µM (MC9 [5]): 97%
30 | > 100 |  |  | O=C(O)c1ccc(OCCn2c(=O)c3ccccc3n(Cc3ccccc3)c2=O)cc1 | 
31 | 9 |  |  | O=C(O)c1ccc(OC/C=C/Cn2c(=O)n(C(c3ccccc3)c3ccccc3)c(=O)c3cc(Br)ccc32)cc1 | 
32 | 3 | 2.8 | 40 (≈ 72.9 µM) | COc1ccc2c(=O)n(C(c3ccccc3)c3ccccc3)c(=O)n(C/C=C/COc3ccc(C(=O)O)cc3)c2c1 | IC50 (Blood): 9 µM; inhibition at 5 µM (MC9 [3]): -98%; inhibition at 5 µM (MC9 [4]): 74%; Papp [7]: 1.8 ×10⁻⁶ cm/s; inhibition at 5 µM (MC9 [5]): 99%
33 | 30 |  |  | O=C(O)c1ccc(OCCCCCn2c(=O)n(C(c3ccccc3)c3ccccc3)c(=O)c3ccccc32)cc1 | 
34 | 1.6 | 4.8 | 15 (≈ 24.6 µM) | O=C(O)c1ccc(OC/C=C/Cn2c(=O)n(C(c3ccccc3)c3ccccc3)c(=O)c3ccc(Oc4ccccc4)cc32)cc1 | 
35 | 40 |  |  | O=C(O)c1ccc(OC/C=C\Cn2c(=O)n(C(c3ccccc3)c3ccccc3)c(=O)c3cc(F)ccc32)cc1 | 
36 | 50 |  |  | O=C(O)c1ccc(OCCCn2c(=O)n(C(c3ccccc3)c3ccccc3)c(=O)c3ccccc32)cc1 | 
37 | 1.8 | 3.3 | 30 (≈ 45.5 µM) | COC(=O)C1CCN(c2ccc3c(=O)n(C(c4ccccc4)c4ccccc4)c(=O)n(C/C=C/COc4ccc(C(=O)O)cc4)c3c2)CC1 | Papp [7]: 1 ×10⁻⁶ cm/s
38 | 12 |  |  | O=C(O)Cc1ccc(Cn2c(=O)c3cc(Br)ccc3n(C(c3ccccc3)c3ccccc3)c2=O)cc1 | 
39 | 5.6 |  | 42 (≈ 78.3 µM) | O=C(O)c1ccc(OC/C=C/Cn2c(=O)c3cc(F)ccc3n(C(c3ccccc3)c3ccccc3)c2=O)cc1 | 
40 | 2.1 | 4.8 |  | O=C(O)c1ccc(OC/C=C/Cn2c(=O)n(C(c3ccccc3)c3ccccc3)c(=O)c3ccc(Sc4ccccc4)cc32)cc1 | 
41 | 2 |  | 51 (≈ 98.3 µM) | O=C(O)c1ccc(OC/C=C/Cn2c(=O)c3ccccc3n(C(c3ccccc3)c3ccccc3)c2=O)cc1 | IC50 (Blood): 12 µM; inhibition at 5 µM (MC9 [3]): -15%; inhibition at 5 µM (MC9 [4]): 61%; inhibition at 5 µM (MC9 [5]): 98%
42 | 0.04 |  |  | O=C(O)c1ccc(CCCc2c(CCNS(=O)(=O)Cc3ccc(Cl)c(Cl)c3)n(C(c3ccccc3)c3ccccc3)c3ccc(Cl)cc23)cc1 [EFIPLADIB] | 
43 | 9 | 1.7 | > 100 | Nc1ccc2c(=O)n(C(c3ccccc3)c3ccccc3)c(=O)n(C/C=C/COc3ccc(C(=O)O)cc3)c2c1 | Papp [7]: 0.4 ×10⁻⁶ cm/s
44 | 2 | 3.2 | 26 (≈ 46 µM) | CSc1ccc2c(=O)n(C(c3ccccc3)c3ccccc3)c(=O)n(C/C=C/COc3ccc(C(=O)O)cc3)c2c1 | Papp [7]: 4.5 ×10⁻⁶ cm/s
45 | 1.1 | 1.4 | > 100 | O=C(O)c1ccc(OC/C=C/Cn2c(=O)n(C(c3ccccc3)c3ccccc3)c(=O)c3ccc(-n4cncn4)cc32)cc1 | IC50 (Blood): 11 µM; inhibition at 5 µM (MC9 [3]): -28%; inhibition at 5 µM (MC9 [4]): 102%; Papp [7]: 1.6 ×10⁻⁶ cm/s; inhibition at 5 µM (MC9 [5]): 100%
46 | 2.4 | 3.6 |  | O=C(O)c1ccc(OC/C=C/Cn2c(=O)n(C(c3ccccc3)c3ccccc3)c(=O)c3ccc(N4CCSCC4)cc32)cc1 | 
47 | 1 |  |  | O=C(O)c1ccc(OC/C=C/Cn2c(=O)n(C(c3ccccc3)c3ccccc3)c(=O)c3ccc(Cl)cc32)cc1 | IC50 (Blood): 11 µM; inhibition at 5 µM (MC9 [3]): -45%; inhibition at 5 µM (MC9 [4]): 99%; inhibition at 5 µM (MC9 [5]): 98%
48 | 25 |  | 37 (≈ 71.4 µM) | O=C(O)c1ccc(OC/C=C\Cn2c(=O)c3ccccc3n(C(c3ccccc3)c3ccccc3)c2=O)cc1 | 
49 | 120 |  |  | O=C(O)C1CC1Cn1c(=O)c2cc(Br)ccc2n(C(c2ccccc2)c2ccccc2)c1=O (stereo unspecified) | 
